# Results reported in ChEMBL document CHEMBL4152262, “Design, synthesis and evaluation of novel multi-target-directed ligands for treatment of Alzheimer's disease based on coumarin and lipoic acid scaffolds” (Eur J Med Chem, 2018).
# Legend:
# PC-12 [1] = assay: Neuroprotection against H2O2-induced cell death in rat PC12 cells assessed as cell viability at 10 uM preincubated for 3 hrs followed by H2O2 stimulation measured after 2 hrs by MTT assay (reference value: 25.2 to 41.8%); type: functional; details: read-out: Activity
# PC-12 [2] = assay: Neuroprotection against H2O2-induced cell death in rat PC12 cells assessed as increase in cell viability preincubated for 3 hrs followed by H2O2 stimulation measured after 2 hrs by MTT assay; type: functional, cell-based
# PC-12 [3] = assay: Neuroprotection against H2O2-induced cell death in rat PC12 cells assessed as cell viability at 50 uM preincubated for 3 hrs followed by H2O2 stimulation measured after 2 hrs by MTT assay (reference value: 25.2 to 41.8%); type: functional; details: read-out: Activity
# PC-12 [4] = assay: Inhibition of H2O2-induced ROS generation in rat PC12 cells preincubated for 6 hrs followed by H2O2 addition measured after 18 hrs by DCFH-DA staining based fluorimetric method; type: functional, cell-based
# Procedure, shortened: (§1)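 PC12 cells at 1×10^4/well in RPMI with 10% FBS and penicillin/streptomycin, 24 h at 37 °C, 5% CO2. Test samples (1, 5, 10, 50 µM; ≤0.5% DMSO) for 6 h, PBS wash, then H2O2 150 µM for 18 h. Loaded with 10 µM DCFH-DA for 30 min at 37 °C in the dark, washed twice. DCF fluorescence read at ex 485/em 528 nm as % of untreated control. Three independent experiments, mean ± SEM.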
# SH-SY5Y [5] = assay: Inhibition of amyloid beta (1 to 42) (unknown origin)-induced cell death in human SH-SY5Y cells assessed as cell viability at 50 uM preincubated for 3 hrs followed by amyloid beta (1 to 42) addition measured after 24 hrs by MTT assay relative to control; type: functional; details: read-out: Activity
# Procedure, shortened: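 SH-SY5Y cells grown in DMEM with 10% FBS, 1% L-glutamine and antibiotics, seeded at 5×10^3/well. Pretreated 3 h with compound (10 or 50 µM), then Aβ1-42 10 µM added for 24 h. MTT, formazan dissolved in DMSO, A570. Viability as blank-corrected % of untreated control; three independent experiments, mean ± SEM.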
# Cholinesterase = Cholinesterase (Equus caballus, UniProt P81908); assay: Inhibition of equine serum BuChE using butyrylthiocholine iodide as substrate pretreated for 5 mins followed by substrate addition by Ellman's method
# Sequence of Cholinesterase (P81908 whole entry): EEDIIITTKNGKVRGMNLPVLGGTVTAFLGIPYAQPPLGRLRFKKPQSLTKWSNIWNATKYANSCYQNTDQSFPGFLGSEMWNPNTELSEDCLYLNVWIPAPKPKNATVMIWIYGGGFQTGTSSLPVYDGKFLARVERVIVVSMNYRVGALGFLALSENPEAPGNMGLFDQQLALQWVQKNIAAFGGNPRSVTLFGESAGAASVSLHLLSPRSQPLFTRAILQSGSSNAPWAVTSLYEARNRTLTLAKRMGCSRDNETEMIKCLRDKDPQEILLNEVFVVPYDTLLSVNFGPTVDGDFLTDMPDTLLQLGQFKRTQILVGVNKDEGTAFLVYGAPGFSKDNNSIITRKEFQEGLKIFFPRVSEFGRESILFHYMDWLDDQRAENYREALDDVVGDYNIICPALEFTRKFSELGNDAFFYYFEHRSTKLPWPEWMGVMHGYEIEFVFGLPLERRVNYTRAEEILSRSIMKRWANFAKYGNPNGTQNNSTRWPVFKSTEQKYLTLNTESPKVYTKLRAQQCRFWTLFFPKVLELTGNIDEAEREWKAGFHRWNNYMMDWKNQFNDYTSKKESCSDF
# Procedure, shortened: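 Ellman assay with horse serum BuChE (5 IU/mL) in 0.1 M phosphate buffer pH 8.0 with DTNB. Compound was preincubated with enzyme 5 min, then butyrylthiocholine iodide was added. Absorbance read at 412 nm. IC50 from a log concentration vs % inhibition curve; triplicate runs.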
# SH-SY5Y [6] = assay: Neuroprotection against H2O2-induced cell death in human SH-SY5Y cells assessed as cell viability at 50 uM preincubated for 3 hrs followed by H2O2 addition measured after 24 hrs by MTT assay relative to control; type: functional; details: read-out: Activity
# Procedure, shortened: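 SH-SY5Y cells grown in DMEM with 10% FBS, 1% L-glutamine and antibiotics, 5×10^3/well. Compound (10 or 50 µM) for 3 h before 250 µM H2O2, then 24 h incubation. MTT read at 570 nm after DMSO solubilization. Viability as blank-corrected % of untreated control; three independent experiments, mean ± SEM.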
# PC-12 [7] = assay: Neuroprotection against H2O2-induced cell death in rat PC12 cells assessed as cell viability at 5 uM preincubated for 3 hrs followed by H2O2 stimulation measured after 2 hrs by MTT assay (reference value: 25.2 to 41.8%); type: functional; details: read-out: Activity
# PC-12 [8] = assay: Inhibition of H2O2-induced ROS generation in rat PC12 cells assessed as intracellular ROS level at 1 uM preincubated for 6 hrs followed by H2O2 addition measured after 18 hrs by DCFH-DA staining based fluorimetric method relative to control; type: functional; parameters: scale not given: the % may be the effect or the level left; procedure, shortened: as §1
# [9] = Inhibition of soybean 15-LOX assessed as reduction in conversion of linoleic acid to 13-hydroperoxylinoleic acid by spectrophotometric method; parameters: species or system Glycine max
# Procedure, shortened: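 Soybean lipoxygenase type 1-B (final 167 U/mL) with compound (DMSO stock diluted in 0.1 M phosphate buffer pH 8) and linoleic acid (134 mM in ethanol) at room temperature. Formation of 13-hydroperoxylinoleic acid followed spectrophotometrically at 234 nm.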
# [10] = target: Amyloid-beta precursor protein (Homo sapiens) (UniProt P05067); assay: Inhibition of amyloid beta (1 to 42) (unknown origin) self-induced aggregation at 100 uM incubated for 48 hrs by thioflavin-T fluorescence assay relative to control
# Sequence of Amyloid-beta precursor protein (Homo sapiens) (P05067 whole entry): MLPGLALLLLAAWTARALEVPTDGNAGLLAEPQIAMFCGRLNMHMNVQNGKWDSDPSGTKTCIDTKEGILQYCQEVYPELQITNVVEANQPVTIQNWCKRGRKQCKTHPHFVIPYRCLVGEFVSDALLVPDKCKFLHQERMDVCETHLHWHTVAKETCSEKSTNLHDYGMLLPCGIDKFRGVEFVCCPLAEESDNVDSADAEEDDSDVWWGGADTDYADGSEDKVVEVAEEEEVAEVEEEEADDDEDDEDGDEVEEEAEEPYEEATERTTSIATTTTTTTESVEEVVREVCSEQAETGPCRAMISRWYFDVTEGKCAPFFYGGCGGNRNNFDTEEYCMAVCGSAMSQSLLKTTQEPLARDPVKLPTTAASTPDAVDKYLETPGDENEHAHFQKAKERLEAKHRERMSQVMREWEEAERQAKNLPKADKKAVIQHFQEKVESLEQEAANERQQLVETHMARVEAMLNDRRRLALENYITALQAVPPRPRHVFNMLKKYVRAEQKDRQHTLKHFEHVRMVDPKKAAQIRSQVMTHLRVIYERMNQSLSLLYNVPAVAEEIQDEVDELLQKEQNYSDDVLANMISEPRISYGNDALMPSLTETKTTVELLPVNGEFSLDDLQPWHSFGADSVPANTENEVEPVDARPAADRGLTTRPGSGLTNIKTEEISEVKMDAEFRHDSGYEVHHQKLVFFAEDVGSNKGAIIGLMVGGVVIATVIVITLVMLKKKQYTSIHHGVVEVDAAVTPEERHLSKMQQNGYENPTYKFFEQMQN
# PC-12 [11] = assay: Cytotoxicity against rat PC12 cells assessed as effect on cell viability at 1 to 50 uM by MTT assay; type: cell-based; details: pc-12, 50 µM
# PC-12 [12] = assay: Neuroprotection against H2O2-induced cell death in rat PC12 cells assessed as cell viability at 20 uM preincubated for 3 hrs followed by H2O2 stimulation measured after 2 hrs by MTT assay (reference value: 25.2 to 41.8%); type: functional; details: read-out: Activity
# PC-12 [13] = assay: Neuroprotection against H2O2-induced cell death in rat PC12 cells assessed as cell viability at 0.1 uM preincubated for 3 hrs followed by H2O2 stimulation measured after 2 hrs by MTT assay (reference value: 25.2 to 41.8%); type: functional; details: read-out: Activity
# PC-12 [14] = assay: Inhibition of H2O2-induced ROS generation in rat PC12 cells assessed as intracellular ROS level at 10 uM preincubated for 6 hrs followed by H2O2 addition measured after 18 hrs by DCFH-DA staining based fluorimetric method relative to control; type: functional; parameters: scale not given: the % may be the effect or the level left; procedure, shortened: as §1
# PC-12 [15] = assay: Neuroprotection against H2O2-induced cell death in rat PC12 cells assessed as cell viability at 1 uM preincubated for 3 hrs followed by H2O2 stimulation measured after 2 hrs by MTT assay (reference value: 25.2 to 41.8%); type: functional; details: read-out: Activity
# PC-12 [16] = assay: Inhibition of H2O2-induced ROS generation in rat PC12 cells assessed as intracellular ROS level at 5 uM preincubated for 6 hrs followed by H2O2 addition measured after 18 hrs by DCFH-DA staining based fluorimetric method relative to control; type: functional; parameters: scale not given: the % may be the effect or the level left; procedure, shortened: as §1
# PC-12 [17] = assay: Inhibition of H2O2-induced ROS generation in rat PC12 cells assessed as intracellular ROS level at 50 uM preincubated for 6 hrs followed by H2O2 addition measured after 18 hrs by DCFH-DA staining based fluorimetric method relative to control; type: functional; parameters: scale not given: the % may be the effect or the level left; procedure, shortened: as §1
# Acetylcholinesterase = Acetylcholinesterase (Electrophorus electricus, UniProt O42275); assay: Inhibition of electric eel AChE using acetylthiocholine iodide as substrate pretreated for 5 mins followed by substrate addition by Ellman's method
# Sequence of Acetylcholinesterase (O42275 whole entry): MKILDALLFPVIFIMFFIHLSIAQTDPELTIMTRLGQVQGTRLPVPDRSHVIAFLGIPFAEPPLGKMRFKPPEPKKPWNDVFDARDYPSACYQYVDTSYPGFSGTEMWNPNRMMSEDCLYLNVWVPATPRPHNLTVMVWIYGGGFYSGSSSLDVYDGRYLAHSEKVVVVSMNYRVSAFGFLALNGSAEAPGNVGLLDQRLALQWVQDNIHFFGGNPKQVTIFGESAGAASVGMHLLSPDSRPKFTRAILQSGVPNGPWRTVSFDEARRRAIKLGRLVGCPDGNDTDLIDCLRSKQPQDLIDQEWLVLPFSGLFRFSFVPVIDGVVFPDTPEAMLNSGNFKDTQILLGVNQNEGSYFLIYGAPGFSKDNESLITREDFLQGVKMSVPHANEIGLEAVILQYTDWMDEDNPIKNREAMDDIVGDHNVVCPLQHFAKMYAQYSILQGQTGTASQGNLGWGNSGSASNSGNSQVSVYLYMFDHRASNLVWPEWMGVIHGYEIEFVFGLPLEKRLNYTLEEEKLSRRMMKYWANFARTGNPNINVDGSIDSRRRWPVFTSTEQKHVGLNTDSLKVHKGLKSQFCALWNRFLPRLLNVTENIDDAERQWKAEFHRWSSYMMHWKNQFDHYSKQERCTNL
# SH-SY5Y [18] = assay: Neuroprotection against H2O2-induced cell death in human SH-SY5Y cells assessed as cell viability at 100 uM preincubated for 3 hrs followed by H2O2 addition measured after 24 hrs by MTT assay relative to control; details: read-out: Activity
# SH-SY5Y [19] = assay: Inhibition of amyloid beta (1 to 42) (unknown origin)-induced cell death in human SH-SY5Y cells assessed as cell viability at 100 uM preincubated for 3 hrs followed by amyloid beta (1 to 42) addition measured after 24 hrs by MTT assay relative to control; details: read-out: Activity
compound,measurement,setting,value
Cc1cc(=O)oc2cc(OCCCn3cc(CNC(=O)CCCCC4CCSS4)nn3)ccc12 (stereo unspecified),viability at 10 µM,PC-12 [1],69.4%
same,Activity,PC-12 [2],Dose-dependent effect
same,viability at 50 µM,PC-12 [3],75.4%
same,inhibition,PC-12 [4],Dose-dependent effect
same,viability at 50 µM,SH-SY5Y [5],72.9%
same,IC50,Cholinesterase,> 100 µM
same,viability at 50 µM,SH-SY5Y [6],55.6%
same,viability at 5 µM,PC-12 [7],64.6%
same,Activity,PC-12 [8],118.8%
same,IC50,[9],> 100 µM
same,inhibition,[10],26.6%
same,Activity,PC-12 [11],Non-Toxic
same,viability at 20 µM,PC-12 [12],74.3%
same,viability at 0.1 µM,PC-12 [13],44.8%
same,Activity,PC-12 [14],122.93%
same,viability at 1 µM,PC-12 [15],54.5%
same,Activity,PC-12 [16],131.54%
same,Activity,PC-12 [17],49.24%
same,IC50,Acetylcholinesterase,55 µM
COc1cc2c(cc1OC)C(=O)C(CC1CCN(Cc3ccccc3)CC1)C2 (stereo unspecified) [DONEPEZIL],viability at 100 µM,SH-SY5Y [18],33%
same,viability at 100 µM,SH-SY5Y [19],39.9%
